Experimental data reported in ChEMBL document CHEMBL1781919, “Synthesis and anticonvulsant properties of 1-(amino-N-arylmethanethio)-3-(1-substituted benzyl-2, 3-dioxoindolin-5-yl) urea derivatives” (Eur J Med Chem, 2011).
Active and inactive are the calls of the source. The rule behind the calls is not given here.

Experiments:
[1] = tested on: Mus musculus; assay: Anticonvulsant activity in mouse assessed as protection against electrically-induced seizure at 100 mg/kg, ip after 0.25 hrs by 6Hz psychomotor seizure test; format: functional, organism-based; parameters: dose 100 mg/kg
Method in brief: (§1)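 Mice pretreated by i.p. injection at 100 mg/kg, then challenged through corneal electrodes at 6 Hz, 32 mA for 3 s, which elicits a psychomotor seizure in 97% of animals. Four mice per time point. Score is N/F, the number of animals protected over the number tested. Testing run under the NINDS Anticonvulsant Screening Program.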

[2] = tested on: Mus musculus; assay: Neurotoxicity in mouse assessed as minimum motor impairment at 30 mg/kg, ip after 0.5 hrs by rotarod test; format: toxicity, organism-based; parameters: dose 30 mg/kg, route intraperitoneal; conditions: in vivo
Method in brief: (§2)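 Rotorod test for minimal motor impairment in mice given 30, 100 or 300 mg/kg i.p. at 0.01 mL/g, using sets of one, three and one animals, at 0.5 h and 4.0 h. Animals are observed at each dose and time. Score is N/F, the number showing toxicity over the number tested.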

[3] = tested on: Mus musculus; assay: Anticonvulsant activity in mouse assessed as protection against subcutaneous pentylenetetrazole-induced seizures at 300 mg/kg, ip after 4 hrs; format: functional, organism-based; parameters: dose 300 mg/kg
[4] = tested on: Mus musculus; assay: Anticonvulsant activity in mouse assessed as protection against subcutaneous pentylenetetrazole-induced seizures at 100 mg/kg, ip after 4 hrs; format: functional, organism-based; parameters: dose 100 mg/kg
[5] = tested on: Mus musculus; assay: Anticonvulsant activity in mouse assessed as protection against subcutaneous pentylenetetrazole-induced seizures at 30 mg/kg, ip after 4 hrs; format: functional, organism-based; parameters: dose 30 mg/kg
[6] = tested on: Mus musculus; assay: Anticonvulsant activity in mouse assessed as protection against maximal electroshock-induced seizures at 100 mg/kg, ip after 0.5 hrs; format: functional, organism-based; parameters: dose 100 mg/kg
Method in brief: (§3)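 Mouse Test 1: i.p. dosing at 0.01 mL/g. Sets of one, three and one animals receive 30, 100 and 300 mg/kg respectively, each tested at 0.5 h and 4.0 h. Score is N/F, the number of animals protected over the number tested. Screening performed by NINDS following the ADD program protocol.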

[7] = tested on: Mus musculus; assay: Anticonvulsant activity in mouse assessed as protection against electrically-induced seizure at 100 mg/kg, ip after 4 hrs by 6Hz psychomotor seizure test; format: functional, organism-based; parameters: dose 100 mg/kg; method in brief: as §1
[8] = tested on: Mus musculus; assay: Anticonvulsant activity in mouse assessed as protection against electrically-induced seizure at 100 mg/kg, ip after 2 hrs by 6Hz psychomotor seizure test; format: functional, organism-based; parameters: dose 100 mg/kg; method in brief: as §1
[9] = tested on: Mus musculus; assay: Neurotoxicity in mouse assessed as minimum motor impairment at 100 mg/kg, ip after 0.5 hrs by rotarod test; format: toxicity, organism-based; parameters: dose 100 mg/kg, route intraperitoneal; conditions: in vivo; method in brief: as §2
[10] = tested on: Mus musculus; assay: Anticonvulsant activity in mouse assessed as protection against subcutaneous pentylenetetrazole-induced seizures at 300 mg/kg, ip after 0.5 hrs; format: functional, organism-based; parameters: dose 300 mg/kg
[11] = Octanol-phosphate buffer partition coefficient, log P of the compound; format: physicochemical
Method in brief: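 Octanol and phosphate buffer partition run at room temperature (29 °C). After separation, the phases are membrane-filtered and drug in the aqueous phase is measured by UV. PC = (Ct − Ca)/Ca, where Ct is total drug concentration and Ca is aqueous-phase concentration.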

[12] = tested on: Mus musculus; assay: Anticonvulsant activity in mouse assessed as protection against electrically-induced seizure at 100 mg/kg, ip after 1 hr by 6Hz psychomotor seizure test; format: functional, organism-based; parameters: dose 100 mg/kg; method in brief: as §1
[13] = tested on: Mus musculus; assay: Anticonvulsant activity in mouse assessed as protection against maximal electroshock-induced seizures at 300 mg/kg, ip after 0.5 hrs; format: functional, organism-based; parameters: dose 300 mg/kg; method in brief: as §3
[14] = tested on: Mus musculus; assay: Anticonvulsant activity in mouse assessed as protection against electrically-induced seizure at 100 mg/kg, ip after 0.5 hrs by 6Hz psychomotor seizure test; format: functional, organism-based; parameters: dose 100 mg/kg; method in brief: as §1
[15] = tested on: Mus musculus; assay: Neurotoxicity in mouse assessed as minimum motor impairment at 100 mg/kg, ip after 4 hrs by rotarod test; format: toxicity, organism-based; parameters: dose 100 mg/kg, route intraperitoneal; conditions: in vivo; method in brief: as §2
[16] = tested on: Mus musculus; assay: Neurotoxicity in mouse assessed as electrically-induced clonic seizures at 100 mg/kg, ip after 2 hrs by rotarod test; format: toxicity, organism-based; parameters: dose 100 mg/kg, route intraperitoneal; conditions: in vivo
Method in brief: (§4)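 Rotorod toxicity in mice given 100 mg/kg i.p., four per time point, alongside the 6 Hz test. The endpoint is inability to maintain balance on the rotorod. Score is N/F, the number of animals showing toxicity over the number tested.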

[17] = tested on: Mus musculus; assay: Anticonvulsant activity in mouse assessed as protection against subcutaneous pentylenetetrazole-induced seizures at 30 mg/kg, ip after 0.5 hrs; format: functional, organism-based; parameters: dose 30 mg/kg
[18] = tested on: Mus musculus; assay: Neurotoxicity in mouse assessed as minimum motor impairment at 300 mg/kg, ip after 4 hrs by rotarod test; format: toxicity, organism-based; parameters: dose 300 mg/kg, route intraperitoneal; conditions: in vivo; method in brief: as §2
[19] = tested on: Mus musculus; assay: Anticonvulsant activity in mouse assessed as protection against maximal electroshock-induced seizures at 30 mg/kg, ip after 0.5 hrs; format: functional, organism-based; parameters: dose 30 mg/kg; method in brief: as §3
[20] = tested on: Mus musculus; assay: Neurotoxicity in mouse assessed as minimum motor impairment at 30 mg/kg, ip after 4 hrs by rotarod test; format: toxicity, organism-based; parameters: dose 30 mg/kg, route intraperitoneal; conditions: in vivo; method in brief: as §2
[21] = tested on: Mus musculus; assay: Anticonvulsant activity in mouse assessed as protection against subcutaneous pentylenetetrazole-induced seizures at 100 mg/kg, ip after 0.5 hrs; format: functional, organism-based; parameters: dose 100 mg/kg
[22] = tested on: Mus musculus; assay: Anticonvulsant activity in mouse assessed as protection against maximal electroshock-induced seizures at 30 mg/kg, ip after 4 hrs; format: functional, organism-based; parameters: dose 30 mg/kg; method in brief: as §3
[23] = tested on: Mus musculus; assay: Neurotoxicity in mouse assessed as minimum motor impairment at 300 mg/kg, ip after 0.5 hrs by rotarod test; format: toxicity, organism-based; parameters: dose 300 mg/kg, route intraperitoneal; conditions: in vivo; method in brief: as §2
[24] = tested on: Mus musculus; assay: Neurotoxicity in mouse assessed as electrically-induced clonic seizures at 100 mg/kg, ip after 0.5 hrs by rotarod test; format: toxicity, organism-based; parameters: dose 100 mg/kg, route intraperitoneal; conditions: in vivo; method in brief: as §4
[25] = tested on: Mus musculus; assay: Neurotoxicity in mouse assessed as electrically-induced clonic seizures at 100 mg/kg, ip after 4 hrs by rotarod test; format: toxicity, organism-based; parameters: dose 100 mg/kg, route intraperitoneal; conditions: in vivo; method in brief: as §4
[26] = tested on: Mus musculus; assay: Anticonvulsant activity in mouse assessed as protection against maximal electroshock-induced seizures at 100 mg/kg, ip after 4 hrs; format: functional, organism-based; parameters: dose 100 mg/kg; method in brief: as §3
[27] = tested on: Mus musculus; assay: Neurotoxicity in mouse assessed as electrically-induced clonic seizures at 100 mg/kg, ip after 1 hr by rotarod test; format: toxicity, organism-based; parameters: dose 100 mg/kg, route intraperitoneal; conditions: in vivo; method in brief: as §4
[28] = tested on: Mus musculus; assay: Anticonvulsant activity in mouse assessed as protection against maximal electroshock-induced seizures at 300 mg/kg, ip after 4 hrs; format: functional, organism-based; parameters: dose 300 mg/kg; method in brief: as §3
[29] = tested on: Mus musculus; assay: Neurotoxicity in mouse assessed as electrically-induced clonic seizures at 100 mg/kg, ip after 0.25 hrs by rotarod test; format: toxicity, organism-based; parameters: dose 100 mg/kg, route intraperitoneal; conditions: in vivo; method in brief: as §4

SMILES	Activity [1]	Activity [2]	Activity [3]	Activity [4]	Activity [5]	Activity [6]	Activity [9]	Activity [10]	logP [11]	Activity [13]	Activity [15]	Activity [17]	Activity [18]	Activity [19]	Activity [20]	Activity [21]	Activity [22]	Activity [23]	Activity [26]	Activity [28]	further results
COc1ccc(NC(=S)NC(=O)Nc2ccc3c(c2)C(=O)C(=O)N3Cc2ccccc2)cc1	Active	Non-toxic	inactive	inactive	inactive	inactive	Non-toxic	Active	2.39	Active	Non-toxic	inactive	Non-toxic	inactive	Non-toxic	inactive	inactive	Non-toxic	inactive	Active	Activity [7]: inactive; Activity [8]: inactive; Activity [12]: inactive; Activity [14]: Active; Activity [16]: Non-toxic; Activity [24]: Non-toxic; Activity [25]: Non-toxic; Activity [27]: Non-toxic; Activity [29]: Non-toxic
Cc1ccccc1NC(=S)NC(=O)Nc1ccc2c(c1)C(=O)C(=O)N2Cc1ccccc1	–	Non-toxic	inactive	inactive	inactive	inactive	Non-toxic	inactive	2.98	inactive	Non-toxic	inactive	Non-toxic	inactive	Non-toxic	inactive	inactive	Non-toxic	inactive	inactive	–
O=C(NC(=S)Nc1ccccc1)Nc1ccc2c(c1)C(=O)C(=O)N2Cc1ccccc1Cl	Active	Non-toxic	inactive	inactive	inactive	inactive	Non-toxic	Active	3.18	Active	Non-toxic	inactive	Non-toxic	inactive	Non-toxic	inactive	inactive	Non-toxic	Active	–	Activity [7]: inactive; Activity [8]: inactive; Activity [12]: Active; Activity [14]: Active; Activity [16]: Non-toxic; Activity [24]: Non-toxic; Activity [25]: Non-toxic; Activity [27]: Non-toxic; Activity [29]: Non-toxic
Cc1ccc(NC(=S)NC(=O)Nc2ccc3c(c2)C(=O)C(=O)N3Cc2ccccc2Cl)cc1	–	Non-toxic	inactive	inactive	inactive	inactive	Non-toxic	inactive	3.73	inactive	Non-toxic	inactive	Non-toxic	inactive	Non-toxic	inactive	inactive	Non-toxic	inactive	inactive	–
O=C(NC(=S)Nc1ccccc1Cl)Nc1ccc2c(c1)C(=O)C(=O)N2Cc1ccccc1Cl	–	Non-toxic	inactive	inactive	inactive	inactive	Non-toxic	inactive	3.98	inactive	Non-toxic	inactive	Non-toxic	inactive	Non-toxic	inactive	inactive	Non-toxic	inactive	inactive	–
